This is an account of results in ChEMBL document CHEMBL4765239, “Discovery of a Novel Highly Selective Histamine H4 Receptor Antagonist for the Treatment of Atopic Dermatitis” (J Med Chem, 2018).

Test [1] deals with Mus musculus. Description: Anti-pruritus activity in ICR mouse with C48/80-induced itching assessed as reduction of scratching bouts at 50 mg/kg, po administered 30 mins prior to […] and measured upto 20 mins. In kind it is functional, organism-based. Particulars: time 50.0 min. Put shortly:
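Female ICR mice (n=8-10 per group), back skin clipped 24 h before. Oral dose in 20% hydroxypropyl-β-cyclodextrin given 30 min before intradermal pruritogen in saline: histamine 300 nmol, substance P 100 nmol or C48/80 100 µg. Scratching bouts counted from video for 20 min after injection. Mean ± S.E.M., Student's t-test.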

In test [2] the test system is Mus musculus. Nature of the test: Anti-pruritus activity in ICR mouse with histamine-induced itching assessed as free plasma concentration causing 50% reduction of scratching bouts at 10 mg/kg, po administered 30 mins prior to histamine challenge and measured upto 20 mins. It counts as functional. Conditions: time 50 min. In outline: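 Female ICR mice, oral dose in 20% hydroxypropyl-β-cyclodextrin 30 min before intradermal histamine (300 nmol). Scratching bouts counted over 20 min from video. Free plasma concentration at Tmax was plotted against the scratching response.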

Test [3] addresses T1, 5-hydroxytryptamine receptor 3A (Homo sapiens) (UniProt P46098).
T1 sequence (whole entry): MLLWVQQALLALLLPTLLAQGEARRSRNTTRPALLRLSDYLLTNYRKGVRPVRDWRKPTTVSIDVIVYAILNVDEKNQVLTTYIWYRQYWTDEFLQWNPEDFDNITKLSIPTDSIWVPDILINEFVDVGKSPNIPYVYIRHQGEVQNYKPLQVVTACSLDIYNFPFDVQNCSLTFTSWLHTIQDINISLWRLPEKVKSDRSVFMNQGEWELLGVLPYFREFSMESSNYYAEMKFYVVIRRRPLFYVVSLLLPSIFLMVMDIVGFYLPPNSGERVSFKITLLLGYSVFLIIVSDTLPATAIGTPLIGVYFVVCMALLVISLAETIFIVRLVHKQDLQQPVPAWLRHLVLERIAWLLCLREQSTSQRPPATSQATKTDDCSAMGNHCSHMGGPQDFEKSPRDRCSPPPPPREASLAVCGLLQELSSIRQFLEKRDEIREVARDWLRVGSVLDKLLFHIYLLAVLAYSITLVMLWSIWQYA
Description: Displacement of [3H]BRL 43694 from human recombinant 5-HT3 receptor at 10 uM after 120 mins by scintillation counting analysis relative to control. In general terms: Displacement assays read how much labelled ligand stays bound in the presence of the test substance.

The next test has as its target Histamine H4 receptor (Homo sapiens, UniProt Q9H3N8). Description: Antagonist activity at recombinant human histamine H4 receptor expressed in CHO-K1 cells assessed as inhibition of R-alpha-methylhistamine induced stimulation of [35S]-GTPgammaS binding by scintillation proximity assay. It counts as functional, cell membranes, Cell membrane. In outline:
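Functional [35S]GTPγS binding on recombinant human H4R. Antagonism was measured against the reference agonist R-α-methylhistamine, with JNJ10191584 as the reference antagonist. Run by a contract lab.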
For orientation: GTPγS is a poorly hydrolysed GTP analogue; its binding reports G protein activation.

Test [4] concerns the target T2, Histamine H4 receptor (Mus musculus) (UniProt Q91ZY2).
T2 sequence (whole entry): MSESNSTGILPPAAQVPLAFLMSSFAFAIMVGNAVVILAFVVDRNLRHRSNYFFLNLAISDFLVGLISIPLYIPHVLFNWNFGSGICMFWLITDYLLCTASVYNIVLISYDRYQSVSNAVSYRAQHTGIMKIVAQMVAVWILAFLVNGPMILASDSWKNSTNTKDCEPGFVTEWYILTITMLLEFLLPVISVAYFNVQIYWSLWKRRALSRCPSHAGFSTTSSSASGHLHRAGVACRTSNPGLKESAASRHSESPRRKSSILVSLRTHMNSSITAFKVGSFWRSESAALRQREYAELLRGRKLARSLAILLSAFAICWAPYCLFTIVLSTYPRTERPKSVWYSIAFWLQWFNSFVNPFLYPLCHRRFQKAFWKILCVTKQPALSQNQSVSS
Nature of the test: Agonist activity at recombinant mouse histamine H4 receptor expressed in CHO-K1 cells assessed as stimulation of [35S]-GTPgammaS binding by scintillation proximity assay. It counts as functional, cell membranes. Particulars: Cell membrane. Put shortly:
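GTPγ35S binding on recombinant mouse H4R, run by an outside contractor. R-α-methylhistamine served as reference agonist and thioperamide as reference antagonist.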

Test [5] deals with Mus musculus. Nature of the test: Antiinflammatory activity in oxazolone-induced Balb/c mouse model of atopic dermatitis assessed as reduction of hyperplasia at 50 mg/kg, po BID administered 30 mins prior to oxazolone challenge for 3 weeks by hematoxylin and eosin staining based histopathological analysis. In kind it is functional, organism-based.
Test [6] can be described thus: Ratio of anti-pruritus activity in ICR mouse with histamine-induced itching assessed as free plasma concentration causing 50% reduction of scratching bouts at 10 mg/kg, po administered 30 mins prior to histamine challenge and measured upto 20 mins to Ic50 for displacement of [3H]-histamine from recombinant mouse histamine H4 receptor expressed in CHO-K1 cell membranes. Put shortly:
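Itch model: female ICR mice (n=8-10), back clipped 24 h earlier, dosed orally in 20% hydroxypropyl-β-cyclodextrin 30 min before intradermal histamine (300 nmol, saline). Scratching bouts were videorecorded for 20 min. Free plasma concentration taken at Tmax. Binding used CHO-K1 mouse H4R membranes with [3H]histamine in 50 mM Tris-HCl pH 7.4, 30 min at 27 °C, then filtration and scintillation counting.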

SMILES strings stand for the structures. Activity calls are given as the source filed them. No cut-off for these calls is given here.

Chain of Histamine H4 receptor (Q9H3N8 whole entry): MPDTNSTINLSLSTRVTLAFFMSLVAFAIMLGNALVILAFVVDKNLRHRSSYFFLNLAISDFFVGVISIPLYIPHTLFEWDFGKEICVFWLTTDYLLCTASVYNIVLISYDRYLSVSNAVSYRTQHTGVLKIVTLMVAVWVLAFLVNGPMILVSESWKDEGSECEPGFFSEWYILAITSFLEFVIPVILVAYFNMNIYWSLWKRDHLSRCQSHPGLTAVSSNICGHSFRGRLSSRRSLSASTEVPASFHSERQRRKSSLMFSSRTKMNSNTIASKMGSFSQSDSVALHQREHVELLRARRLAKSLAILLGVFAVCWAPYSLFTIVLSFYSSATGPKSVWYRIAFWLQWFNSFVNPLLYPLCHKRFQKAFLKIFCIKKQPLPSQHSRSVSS

For orientation: inhibition means the relative decrease from the control value, in per cent. Broadly, the IC50 is the concentration that inhibits the measured activity by half. Take `CNC1CN(c2nc3ncc(Br)cc3n3nnnc23)C1`: the result with Mus musculus [1] and in the test on Mus musculus [5] was Active. In addition, the “Cp(f)” value with Mus musculus [2] worked out at 1.89 µM. Moreover, in test [3], the inhibition was determined as 14%. Also, the IC50 at Histamine H4 receptor was found to be 28 nM. For the same molecule, in test [4], the result was inactive. For the same molecule, in test [6], the Ratio worked out at 3.
